pKd, pKi: −log10 of the molar value.
What was measured:
[1] = biological target: T1, Kappa-type opioid receptor (Homo sapiens, UniProt P41145); test: Displacement of [125I]-IBNtxA from KOR-1 expressed in CHO cells; type: cell-based
[2] = biological target: T1, Kappa-type opioid receptor; test: Displacement of [125I]-IBNalA from KOR-1 expressed in CHO cells; type: cell-based
[3] = biological target: T2, Delta-type opioid receptor (Homo sapiens, UniProt P41143); test: Displacement of [3H]-DPDPE from DOR-1 expressed in CHO cells after 60 mins; type: cell-based
T2 sequence (P41143 whole entry): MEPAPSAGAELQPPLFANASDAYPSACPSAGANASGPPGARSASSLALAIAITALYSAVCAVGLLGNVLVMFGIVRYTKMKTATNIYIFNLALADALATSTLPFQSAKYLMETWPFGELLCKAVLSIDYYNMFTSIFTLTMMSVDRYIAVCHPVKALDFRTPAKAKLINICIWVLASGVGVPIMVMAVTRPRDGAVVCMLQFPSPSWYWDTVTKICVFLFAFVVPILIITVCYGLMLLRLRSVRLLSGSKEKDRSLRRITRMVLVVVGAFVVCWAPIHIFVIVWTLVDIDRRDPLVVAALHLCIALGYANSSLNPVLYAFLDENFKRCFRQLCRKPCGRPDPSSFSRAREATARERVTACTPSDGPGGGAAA
Procedure, shortened: (§1)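 Competition binding in membranes of CHO cells stably transfected with MOR-1, DOR-1 or KOR-1. Tracers were 1 nM 3H-DAMGO (MOR-1), 3H-DPDPE (DOR-1) or 3H-U69,593 (KOR-1). IC50 came from nonlinear regression and was converted to Ki. Values are the mean ± SEM of at least three independent replications.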

[4] = biological target: T2, Delta-type opioid receptor; test: Binding affinity to DOR-1 expressed in CHO cells after 90 mins; type: cell-based; details: for Bmax: tested as the 125I-labelled form
Procedure, shortened: (§2)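 Saturation binding of the carrier-free 125I-radioligand (KD) in membranes of CHO cells stably transfected with the named opioid receptor. For one DOR-1 saturation, specific activity was diluted 10-fold to allow higher ligand concentrations. Curves were fit to a single site by nonlinear regression. KD is the mean ± SEM of at least 3 independent determinations.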

[5] = biological target: T1, Kappa-type opioid receptor; test: Displacement of [3H]-U69593 from KOR-1 expressed in CHO cells after 60 mins; type: cell-based; procedure, shortened: as §1
[6] = biological target: T1, Kappa-type opioid receptor; test: Binding affinity to KOR-1 expressed in CHO cells after 90 mins; type: cell-based; details: for Bmax: tested as the 125I-labelled form; procedure, shortened: as §2
[7] = biological target: T3, Mu-type opioid receptor (Homo sapiens, UniProt P35372); test: Binding affinity to MOR-1 expressed in CHO cells after 90 mins; type: cell-based; details: for Bmax: tested as the 125I-labelled form; procedure, shortened: as §2
T3 sequence (P35372 whole entry): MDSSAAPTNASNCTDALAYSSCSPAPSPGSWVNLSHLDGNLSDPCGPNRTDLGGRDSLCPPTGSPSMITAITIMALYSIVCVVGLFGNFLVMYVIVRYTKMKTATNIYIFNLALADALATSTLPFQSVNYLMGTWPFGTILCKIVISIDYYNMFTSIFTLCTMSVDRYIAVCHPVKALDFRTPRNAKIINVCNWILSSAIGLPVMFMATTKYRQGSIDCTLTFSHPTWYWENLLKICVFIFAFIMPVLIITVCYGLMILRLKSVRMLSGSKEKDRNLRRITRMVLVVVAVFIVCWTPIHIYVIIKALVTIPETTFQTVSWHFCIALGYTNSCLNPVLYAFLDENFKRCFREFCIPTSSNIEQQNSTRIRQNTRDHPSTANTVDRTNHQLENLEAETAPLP

[8] = biological target: T3, Mu-type opioid receptor; test: Displacement of [3H]-DAMGO from MOR-1 expressed in CHO cells after 150 mins; type: cell-based; procedure, shortened: as §1
[9] = biological target: T3, Mu-type opioid receptor; test: biochemical; type: cell-based, CHO
[10] = biological target: T3, Mu-type opioid receptor; test: biochemical; type: cell-based, CHO; remark: listed apart in the source
[11] = biological target: T3, Mu-type opioid receptor; test: biochemical; type: cell-based, CHO; remark: listed apart in the source

T1 sequence (P41145 whole entry): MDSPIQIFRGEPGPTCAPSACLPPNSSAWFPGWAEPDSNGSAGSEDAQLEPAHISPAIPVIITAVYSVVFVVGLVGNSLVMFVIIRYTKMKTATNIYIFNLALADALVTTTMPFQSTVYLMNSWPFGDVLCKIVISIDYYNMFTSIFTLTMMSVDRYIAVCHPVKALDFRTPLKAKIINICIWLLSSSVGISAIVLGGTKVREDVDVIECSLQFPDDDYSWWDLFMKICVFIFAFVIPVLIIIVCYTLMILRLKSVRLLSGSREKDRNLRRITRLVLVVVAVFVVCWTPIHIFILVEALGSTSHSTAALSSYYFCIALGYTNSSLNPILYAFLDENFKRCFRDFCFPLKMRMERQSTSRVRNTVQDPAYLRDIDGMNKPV

SMILES: N=C(N)Nc1ccc2[nH]c3c(c2c1)C[C@@]1(O)[C@H]2Cc4ccc(O)c5c4[C@@]1(CCN2CC1CC1)[C@H]3O5 [GUANIDINONALTRINDOLE]
- pKi [1]: 9.82
- pKi [2]: 9.72

SMILES: O=C(N[C@@H]1CC[C@@]2(O)[C@H]3Cc4ccc(O)c5c4[C@@]2(CCN3CC2CC2)[C@H]1O5)c1cccc(I)c1
- pKi [3]: 9.24
- Bmax [4]: 0.96 pmol/mg
- pKi [5]: 9.64
- Bmax [6]: 0.57 pmol/mg
- Bmax [7]: 3.81 pmol/mg
- pKi [8]: 8.60

SMILES: C=CCN1CC[C@]23c4c5ccc(O)c4O[C@H]2[C@H](NC(=O)c2cccc(I)c2)CC[C@@]3(O)[C@H]1C5
- pKi [3]: 8.59
- Bmax [4]: 2.7 pmol/mg
- pKi [5]: 10.10
- Bmax [6]: 1.15 pmol/mg
- Bmax [7]: 1.18 pmol/mg
- pKi [8]: 9.15

SMILES: O=C(N[C@@H]1CC[C@@]2(O)[C@H]3Cc4ccc(O)c5c4[C@@]2(CCN3CC2CC2)[C@H]1O5)c1cccc([125I])c1
- pKd [4]: 9.62
- pKd [6]: 10.57
- pKd [7]: 9.96

SMILES: CN1CC[C@]23c4c5ccc(O)c4O[C@H]2[C@H](NC(=O)c2cccc(I)c2)CC[C@@]3(O)[C@H]1C5
- pKi [5]: 8.05
- Bmax [7]: 1.49 pmol/mg
- pKi [8]: 8.76

SMILES: C=CCN1CC[C@]23CCCC[C@H]2[C@H]1Cc1ccc(O)cc13 [LEVALLORPHAN]
- pKi [9]: 8.89
- pKi [10]: 8.77
- pKi [11]: 9.32

SMILES: CN1CC[C@]23c4c5ccc(O)c4O[C@H]2[C@H](NC(=O)c2cccc([125I])c2)CC[C@@]3(O)[C@H]1C5
- pKd [7]: 10.10

SMILES: C=CCN1CC[C@]23c4c5ccc(O)c4O[C@H]2[C@H](NC(=O)c2cccc([125I])c2)CC[C@@]3(O)[C@H]1C5
- pKd [4]: 8.60
- pKd [6]: 10.30
- pKd [7]: 9.66
